Here are results for 15 compounds from ChEMBL document CHEMBL2384995, “Discovery of highly potent triazole antifungal derivatives by heterocycle-benzene bioisosteric replacement” (Eur J Med Chem, 2013).

Converted amounts (≈) assume the structure as drawn. A value given as a limit tells only on which side of the number the result lay.

Broadly, the Tmax is the time at which the peak concentration occurs. As usually defined, the AUC(0-inf) is total exposure, with the tail of the curve extrapolated. Read a low AUC(0-inf) as less exposure. A word on the Cmax: it is the peak of the concentration-time curve. The term half-life denotes how long it takes for the measured level to halve. High values mean slow decline, low ones rapid decline. Usually MIC80 stands for an inhibitory concentration at the 80% level, which refers to growth in some studies and to a panel of isolates in others.

The nature of series [1]: Tmax in Sprague-Dawley rat at 15 mg/kg, po by LC/MS/MS analysis. It counts as ADME, organism-based. Also noted: dose 15 mg/kg, route oral. As to conditions: in vivo. A digest of the protocol:
(§1)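 Single oral dose of 15 mg/kg in Sprague-Dawley rats. Blood was drawn from the orbital venous plexus at several time points and plasma drug levels were quantified by LC/MS/MS, from which the pharmacokinetic parameters were obtained.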

Series [2] in a line: AUC (0 to infinity) in Sprague-Dawley rat at 15 mg/kg, po by LC/MS/MS analysis. The note with it: plasma. Also noted: time infinity, dose 15 mg/kg, route oral. Type of series: ADME, organism-based. A digest of the protocol:
as §1

The nature of series [3]: Cmax in Sprague-Dawley rat at 15 mg/kg, po by LC/MS/MS analysis. Type of series: ADME, organism-based. Also noted: dose 15 mg/kg, route oral. As to conditions: in vivo. In a few lines: as §1
The nature of series [4]: Half life in Sprague-Dawley rat at 15 mg/kg, po by LC/MS/MS analysis. It counts as ADME, organism-based. Also noted: dose 15 mg/kg, route oral. The note with it: in vivo. In a few lines:
as §1

A further series deals with Candida albicans. The experiment in a line: Antifungal activity against Candida albicans after 24 hrs by NCCLS method. It counts as functional. A digest of the protocol: (§2)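 Broth microdilution in 96-well plates following NCCLS recommendations, using ATCC strains or clinical isolates. Compounds were dissolved in DMSO and serially diluted in growth medium. Yeast plates were incubated at 35 °C and read at 24 h. MIC80 is the lowest concentration giving turbidity of […] inhibition relative to the drug-free growth control.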

The next series relates to Candida tropicalis. The experiment in a line: Antifungal activity against Candida tropicalis after 24 hrs by NCCLS method. Type of series: functional. In a few lines:
as §2

Series [5] concerns Trichophyton rubrum. Nature of the series: Antifungal activity against Trichophyton rubrum by NCCLS method. It counts as functional. In a few lines:
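Dermatophyte MIC by NCCLS broth serial dilution in 96-well plates, using an ATCC or clinical isolate. DMSO solutions were serially diluted in growth medium and incubated at 28 °C.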

The test system of series [6] is Cryptococcus neoformans. Nature of the series: Antifungal activity against Cryptococcus neoformans after 72 hrs by NCCLS method. Type of series: functional. A digest of the protocol: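 NCCLS serial-dilution MIC assay in 96-well plates against an ATCC or clinical yeast isolate. Test agents were taken up in DMSO and diluted serially in growth medium. Plates were held at 35 °C and growth was scored at 72 h. MIC80 is the lowest concentration reducing turbidity by at least 80% compared with the control culture.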

In series [7] the test system is Cryptococcus neoformans. The experiment in a line: Ratio of fluconazole MIC80 to compound MIC80 for Cryptococcus neoformans. Type of series: functional.
The subject of a further series is Aspergillus fumigatus. The experiment in a line: Antifungal activity against Aspergillus fumigatus after 7 days by NCCLS method. Type of series: functional. The note with it: 168 h. In a few lines:
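Microtest-plate serial dilution per NCCLS, with the strain taken from ATCC or a clinical source. Compounds were prepared in DMSO and serially diluted in growth medium. Growth was read after 7 days. The endpoint is the lowest concentration producing ≥80% turbidity inhibition versus the untreated growth control.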

The subject of series [8] is Trichophyton rubrum. The experiment in a line: Ratio of fluconazole MIC80 to compound MIC80 for Trichophyton rubrum. It counts as functional.
The mark [9] stands for this setting: Candida albicans, 24 h, read-out: MIC80.
The mark [10] stands for this setting: Cryptococcus neoformans, 72 h, read-out: MIC80.

Regarding `CN(Cc1ccc(I)cc1)CC(O)(Cn1cncn1)c1ccc(F)cc1F` (stereo not drawn), in [1], the Tmax stood at 0.9 h. The compound further displayed an area under the curve AUC(0-inf) in [2] of 546 ng·h/mL. In [3], the concentration peaked (Cmax) at 297 ng/mL. In [4], this compound gave a half-life of 1.38 h.
`CN(Cc1ccco1)CC(O)(Cn1cncn1)c1ccc(F)cc1F` (racemic): the MIC80 in the series on Candida albicans (setting [9]) was determined as 0.0625 µg/mL (≈ 0.179 µM); in the series with Candida tropicalis, 0.016 µg/mL (≈ 0.0459 µM); in the series on Trichophyton rubrum [5], 1 µg/mL (≈ 2.87 µM); in the series with Cryptococcus neoformans [6] (setting [10]), 0.0625 µg/mL (≈ 0.179 µM); against Aspergillus fumigatus, 64 µg/mL (≈ 184 µM). For the same compound, in the series with Cryptococcus neoformans [7], the Ratio was 32.
As to `OC(CN1CCN(Cc2ccccn2)CC1)(Cn1cncn1)c1ccc(F)cc1F` (racemic), the MIC80 stood at 0.0625 µg/mL (≈ 0.151 µM) in the series on Candida albicans (setting [9]); 1 µg/mL (≈ 2.41 µM) in the series on Candida tropicalis; 1 µg/mL (≈ 2.41 µM) in the series on Trichophyton rubrum [5]; 1 µg/mL (≈ 2.41 µM) with Cryptococcus neoformans [6] (setting [10]); 16 µg/mL (≈ 38.6 µM) against Aspergillus fumigatus. Also, the Ratio in the series on Cryptococcus neoformans [7] worked out at 2.
As for `OC(CN1CCN(Cc2nc3ccccc3o2)CC1)(Cn1cncn1)c1ccc(F)cc1F` (racemic), the MIC80 with Candida albicans (setting [9]) was 0.0625 µg/mL (≈ 0.138 µM); with Candida tropicalis, 0.004 µg/mL (≈ 0.0088 µM); with Trichophyton rubrum [5] it was 0.25 µg/mL (≈ 0.55 µM); in the series with Cryptococcus neoformans [6] (setting [10]), 0.0625 µg/mL (≈ 0.138 µM); against Aspergillus fumigatus, 0.25 µg/mL (≈ 0.55 µM). Further, the Ratio in the series on Trichophyton rubrum [8] was 4; in the series with Cryptococcus neoformans [7], 32.
In the case of `OC(CN1CCN(Cc2nc3ccccc3s2)CC1)(Cn1cncn1)c1ccc(F)cc1F` (racemic), the Tmax in [1] was 0.8 h. In addition, the MIC80 came to 0.016 µg/mL (≈ 0.034 µM) against Candida albicans; 0.004 µg/mL (≈ 0.0085 µM) against Candida tropicalis; 0.0625 µg/mL (≈ 0.133 µM) with Trichophyton rubrum [5]; 0.016 µg/mL (≈ 0.034 µM) against Cryptococcus neoformans [6]; 64 µg/mL (≈ 136 µM) in the series on Aspergillus fumigatus. In series [2], this compound returned an AUC(0-inf) of 1420 ng·h/mL. Moreover, the Ratio in the series on Trichophyton rubrum [8] came to 16; with Cryptococcus neoformans [7], 125. The same compound returned a Cmax in series [3] of 508 ng/mL. In series [4], this compound gave a half-life of 1.27 h.
Turning to `OC(CN1CCN(Cc2nc3ccccc3s2)CC1)(Cn1cncn1)c1ccc(F)cc1F` (single isomer, unassigned; (+)), the MIC80 in the series on Candida albicans and with Cryptococcus neoformans [6] was 0.0625 µg/mL (≈ 0.133 µM) in each case.
Consider `OC(CN1CCN(Cc2ccc3ccccc3n2)CC1)(Cn1cncn1)c1ccc(F)cc1F` (racemic), for which the MIC80 was 1 µg/mL (≈ 2.15 µM) in the series on Candida albicans (setting [9]); 0.016 µg/mL (≈ 0.0344 µM) with Candida tropicalis; 0.25 µg/mL (≈ 0.538 µM) in the series on Trichophyton rubrum [5]; 0.0625 µg/mL (≈ 0.135 µM) with Cryptococcus neoformans [6] (setting [10]); 2 µg/mL (≈ 4.31 µM) against Aspergillus fumigatus. Moreover, the Ratio in the series on Cryptococcus neoformans [7] amounted to 32.
In the case of `CN(Cc1cccs1)CC(O)(Cn1cncn1)c1ccc(F)cc1F` (racemic), the MIC80 in the series with Candida albicans (setting [9]) came to 1 µg/mL (≈ 2.74 µM); with Candida tropicalis, 0.125 µg/mL (≈ 0.343 µM); in the series on Trichophyton rubrum [5] it was 1 µg/mL (≈ 2.74 µM); in the series on Cryptococcus neoformans [6] (setting [10]), 0.016 µg/mL (≈ 0.0439 µM); with Aspergillus fumigatus, 16 µg/mL (≈ 43.9 µM). The Ratio with Cryptococcus neoformans [7] stood at 125.
`CN(Cc1ccc2ccccc2n1)CC(O)(Cn1cncn1)c1ccc(F)cc1F` (racemic): the MIC80 is 4 µg/mL (≈ 9.77 µM) in the series with Candida albicans (setting [9]); 1 µg/mL (≈ 2.44 µM) in the series with Candida tropicalis; 4 µg/mL (≈ 9.77 µM) against Trichophyton rubrum [5]; 0.25 µg/mL (≈ 0.611 µM) with Cryptococcus neoformans [6] (setting [10]); above 64 µg/mL against Aspergillus fumigatus. Also, the Ratio in the series on Cryptococcus neoformans [7] was determined as 8.
`CN(Cc1nc2ccccc2[nH]1)CC(O)(Cn1cncn1)c1ccc(F)cc1F` (racemic): the MIC80 in the series with Candida albicans (setting [9]) was 4 µg/mL (≈ 10 µM); in the series on Candida tropicalis, 0.25 µg/mL (≈ 0.627 µM); in the series on Trichophyton rubrum [5], above 64 µg/mL; in the series with Cryptococcus neoformans [6] (setting [10]) it was 16 µg/mL (≈ 40.2 µM); against Aspergillus fumigatus, above 64 µg/mL.
Consider `OC(CN1CCN(Cc2nc3ccccc3s2)CC1)(Cn1cncn1)c1ccc(F)cc1F` (stereo in doubt; (-)-8f), for which the MIC80 against Candida albicans and in the series with Cryptococcus neoformans [6] was below 0.016 µg/mL throughout.
For the compound `OC(Cn1cncn1)(Cn1cncn1)c1ccc(F)cc1F` [FLUCONAZOLE], the MIC80 is 0.25 µg/mL (≈ 0.816 µM) in the series on Candida albicans (setting [9]); 4 µg/mL (≈ 13.1 µM) in the series on Candida tropicalis; 1 µg/mL (≈ 3.27 µM) in the series with Trichophyton rubrum [5]; 2 µg/mL (≈ 6.53 µM) in the series with Cryptococcus neoformans [6] (setting [10]); above 64 µg/mL in the series with Aspergillus fumigatus.
The like results for `OC(CN1CCN(Cc2nc3ccccc3[nH]2)CC1)(Cn1cncn1)c1ccc(F)cc1F` (racemic) were, in that order, 4 µg/mL (≈ 8.82 µM), 1 µg/mL (≈ 2.21 µM), 64 µg/mL (≈ 141 µM), 16 µg/mL (≈ 35.3 µM) and above 64 µg/mL.
As for `OC(CN1CCN(Cc2cccs2)CC1)(Cn1cncn1)c1ccc(F)cc1F` (racemic), the MIC80 in the series on Candida albicans (setting [9]) was found to be 0.0625 µg/mL (≈ 0.149 µM); against Candida tropicalis it was 0.016 µg/mL (≈ 0.0381 µM); against Trichophyton rubrum [5] it was 4 µg/mL (≈ 9.54 µM); in the series with Cryptococcus neoformans [6] (setting [10]), 0.25 µg/mL (≈ 0.596 µM); against Aspergillus fumigatus, 16 µg/mL (≈ 38.1 µM). Moreover, in the series with Cryptococcus neoformans [7], the Ratio came to 8.
On to `CN(Cc1ccccn1)CC(O)(Cn1cncn1)c1ccc(F)cc1F` (racemic), for which the MIC80 is 1 µg/mL (≈ 2.78 µM) in the series with Candida albicans (setting [9]); 0.0625 µg/mL (≈ 0.174 µM) against Candida tropicalis; 4 µg/mL (≈ 11.1 µM) with Trichophyton rubrum [5]; 0.25 µg/mL (≈ 0.696 µM) with Cryptococcus neoformans [6] (setting [10]); above 64 µg/mL in the series with Aspergillus fumigatus. Further, in the series with Cryptococcus neoformans [7], the Ratio is 8.
